From publication PMC9868104 (Cell chemical biology, 2022)
Blank lines part the entries; values can stand above or below the molecule they belong to.

Tests used:
[1] = system: PARP7 protein levels; test: Endogenous PARP7 protein levels in CT-26 cells; type: cell-based, mouse
[2] = system: ISRE luciferase reporter (type I interferon); test: ISRE luciferase assay in ISRE-Luc CT-26 cells; type: cell-based, mouse; settings: 18 h, saturating doses
Outline: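 ISRE-Luc CT-26 cells were made by lentiviral ISRE-luciferase transduction with 8 μg/mL polybrene and kept under 20 μg/mL puromycin. 1.0 × 10^4 ISRE-Luc or WT CT-26 cells were grown overnight. Test compound was serially diluted in DMSO, then in medium, and added for 18 h. Lysates were read by ONE-Glo luminescence (2 s integration), with the WT CT-26 signal subtracted as background. Curves were four-parameter fits.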

[3] = system: secreted IFN-β; test: Interferon-β ELISA, CT-26 cells; type: cell-based, mouse; settings: 300 nM, 16 h
Outline: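 CT-26 cells were grown in RPMI-1640 + 10% FBS in 6-well plates. After 24 h, medium was replaced and cells were treated for 16 h with 300 nM test compound, with or without the covalent STING inhibitor H-151 (500 nM). Harvested medium was assayed for IFN-β with a mouse IFN-β ELISA kit. Statistics: one-way ANOVA.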

[4] = target: T1, PARP1 (Homo sapiens, UniProt P09874); settings: in words; cited from earlier work
T1 sequence (P09874 whole entry): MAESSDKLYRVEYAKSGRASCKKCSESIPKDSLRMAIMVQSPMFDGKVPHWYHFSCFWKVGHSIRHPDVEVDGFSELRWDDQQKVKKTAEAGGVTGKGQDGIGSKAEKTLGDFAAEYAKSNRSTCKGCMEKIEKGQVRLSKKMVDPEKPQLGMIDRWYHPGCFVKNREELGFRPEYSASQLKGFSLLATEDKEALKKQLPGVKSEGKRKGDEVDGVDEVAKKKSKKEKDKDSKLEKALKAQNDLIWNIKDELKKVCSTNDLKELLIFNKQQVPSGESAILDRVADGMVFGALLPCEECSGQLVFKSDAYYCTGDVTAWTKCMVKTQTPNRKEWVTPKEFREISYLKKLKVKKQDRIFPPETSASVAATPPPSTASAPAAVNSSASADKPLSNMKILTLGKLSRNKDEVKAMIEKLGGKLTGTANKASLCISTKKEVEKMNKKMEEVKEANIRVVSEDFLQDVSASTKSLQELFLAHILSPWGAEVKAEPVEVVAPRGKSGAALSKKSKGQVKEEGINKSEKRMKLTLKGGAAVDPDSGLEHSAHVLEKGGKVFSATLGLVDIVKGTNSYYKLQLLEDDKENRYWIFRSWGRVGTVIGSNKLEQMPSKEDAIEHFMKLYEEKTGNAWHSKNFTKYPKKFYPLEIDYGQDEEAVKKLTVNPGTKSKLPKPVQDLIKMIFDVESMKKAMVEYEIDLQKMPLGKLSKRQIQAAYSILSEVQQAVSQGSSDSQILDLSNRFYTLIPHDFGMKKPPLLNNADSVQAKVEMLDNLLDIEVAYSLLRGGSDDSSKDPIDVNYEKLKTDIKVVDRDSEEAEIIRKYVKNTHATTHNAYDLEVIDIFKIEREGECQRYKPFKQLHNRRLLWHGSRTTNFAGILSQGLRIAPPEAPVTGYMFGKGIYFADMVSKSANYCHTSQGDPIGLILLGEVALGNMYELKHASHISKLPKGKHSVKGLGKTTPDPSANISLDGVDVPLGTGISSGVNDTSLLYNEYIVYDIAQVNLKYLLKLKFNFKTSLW

[5] = target: T2, PARP12 (Homo sapiens, UniProt Q9H0J9); settings: in words; cited from earlier work
T2 sequence (Q9H0J9 484-698 limits assumed): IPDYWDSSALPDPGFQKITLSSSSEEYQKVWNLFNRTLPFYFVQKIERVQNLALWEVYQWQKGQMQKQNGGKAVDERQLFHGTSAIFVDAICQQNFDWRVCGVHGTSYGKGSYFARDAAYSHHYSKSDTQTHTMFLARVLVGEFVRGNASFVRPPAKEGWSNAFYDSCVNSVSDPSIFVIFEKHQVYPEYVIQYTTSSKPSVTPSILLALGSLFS

[6] = system: other PARP family members; test: PASTA family-wide PARP inhibitor screening, other PARP family members; type: biochemical
[7] = system: STAT1 and pSTAT1; test: STAT1 and pSTAT1; type: cell-based, mouse; settings: CT-26 cells
Outline: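 CT-26 cells at 75% confluency were treated with test compound at 0.01–1 μM for 16 h (dose-response) or at 0.3 μM over 0–24 h (time course); DMXAA (10 μg/ml, 1 h) served as positive control. Lysis buffer contained protease and phosphatase inhibitors plus 30 μM pan-PARP inhibitor. Bradford-normalized lysates were run on SDS-PAGE and nitrocellulose, probed for STAT1 and phospho-STAT1 Tyr701, detected by HRP chemiluminescence, and bands quantified densitometrically.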

[8] = target: PARP2 (Homo sapiens, UniProt Q9UGN5); test: PASTA biochemical PARP screening assay, PARP2; settings: in words
Chain of PARP2 (Q9UGN5 whole entry): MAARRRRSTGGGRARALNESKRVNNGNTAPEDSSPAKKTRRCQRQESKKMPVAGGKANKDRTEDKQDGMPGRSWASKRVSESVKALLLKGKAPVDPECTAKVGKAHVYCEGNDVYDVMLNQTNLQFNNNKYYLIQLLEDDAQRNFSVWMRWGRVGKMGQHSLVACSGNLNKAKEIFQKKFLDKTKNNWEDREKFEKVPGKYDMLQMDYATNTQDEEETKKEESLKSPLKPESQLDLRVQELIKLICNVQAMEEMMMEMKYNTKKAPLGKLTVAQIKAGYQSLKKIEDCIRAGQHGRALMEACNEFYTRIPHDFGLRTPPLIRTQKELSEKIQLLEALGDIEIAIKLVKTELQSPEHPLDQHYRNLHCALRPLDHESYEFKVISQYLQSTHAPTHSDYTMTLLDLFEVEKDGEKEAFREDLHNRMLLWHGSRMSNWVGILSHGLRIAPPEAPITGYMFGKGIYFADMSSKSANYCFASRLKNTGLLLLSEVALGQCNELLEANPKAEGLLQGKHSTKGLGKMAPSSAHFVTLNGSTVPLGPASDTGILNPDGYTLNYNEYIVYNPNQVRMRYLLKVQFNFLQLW

[9] = target: T3, PARP7 (Homo sapiens, UniProt Q7Z3E1); test: PASTA biochemical PARP screening assay, PARP7; settings: in words
T3 sequence (Q7Z3E1 1-657): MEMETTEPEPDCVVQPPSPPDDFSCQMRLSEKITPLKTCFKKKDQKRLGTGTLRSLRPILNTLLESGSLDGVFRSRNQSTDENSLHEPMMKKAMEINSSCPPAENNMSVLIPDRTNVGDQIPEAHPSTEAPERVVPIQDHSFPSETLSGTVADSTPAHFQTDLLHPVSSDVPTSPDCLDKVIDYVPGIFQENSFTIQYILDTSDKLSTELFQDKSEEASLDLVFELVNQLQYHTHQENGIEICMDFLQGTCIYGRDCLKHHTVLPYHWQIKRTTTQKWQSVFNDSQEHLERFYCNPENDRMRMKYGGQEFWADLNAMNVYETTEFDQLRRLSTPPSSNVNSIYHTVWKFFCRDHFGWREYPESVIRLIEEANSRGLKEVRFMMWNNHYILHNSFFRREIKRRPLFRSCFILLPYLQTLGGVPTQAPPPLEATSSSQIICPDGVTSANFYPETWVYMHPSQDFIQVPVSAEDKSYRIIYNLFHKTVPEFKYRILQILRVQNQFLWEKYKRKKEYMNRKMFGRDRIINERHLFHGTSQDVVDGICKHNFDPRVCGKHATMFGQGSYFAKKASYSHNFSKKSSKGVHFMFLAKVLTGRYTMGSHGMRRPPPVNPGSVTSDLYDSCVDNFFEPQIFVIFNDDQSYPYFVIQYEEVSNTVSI

[10] = target: T1, PARP1; test: PASTA biochemical PARP screening assay, PARP1; settings: in words
[11] = system: STING signaling (STING, pTBK1, pIRF3); test: STING, pTBK1 and pIRF3 western blot in CT-26 cells; type: cell-based, mouse
Outline: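 Lysates were made in HEPES/Triton buffer with TCEP, protease and phosphatase inhibitors and 30 μM pan-PARP inhibitor, normalized by Bradford, and run on SDS-PAGE and nitrocellulose. Blots were probed overnight at 4°C for STING, phospho-TBK1 Ser172 and phospho-IRF3 Ser396 (1:1000 for both phospho antibodies), with tubulin as loading control, and read by HRP chemiluminescence.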

[12] = system: CYP1A1 mRNA (AHR target gene); test: CYP1A1 mRNA levels in MEFs; type: cell-based, mouse; settings: PARP7−/− MEFs, 1 nM TCDD
[13] = increasing concentrations, 16 h

- IC50 ([6]; read-out: IC50 most other PARP family members (does not inhibit up to)): > 3000 nM
Structure (SMILES): C[C@@H](COCCC(=O)N1CCN(c2ncc(C(F)(F)F)cn2)CC1)Nc1cn[nH]c(=O)c1C(F)(F)F [RBN-2397]
- time of maximal PARP7 protein levels after addition ([1]; 0.3 μM time-course): ~ 16 h
- endogenous PARP7 levels [1, 13]: dramatically increased
- increase in PARP7 protein abundance compared to KMR-206 ([1]; saturating doses): 2 fold
- magnitude of ISRE luciferase response compared to KMR-206 [2]: ~ 2 fold
- levels of secreted IFN-β [3]: to a greater extent than KMR-206
- inhibition of PARP1, previous study [4]: double digit nanomolar inhibition
- inhibition of PARP12, previous study [5]: double digit nanomolar inhibition
- time of noticeable increase in STAT1 ([7]; 300 nM): 16 h
- time of noticeable increase in pSTAT1 ([7]; 300 nM): 4 h
- STAT1 and pSTAT1 levels [7, 13]: dose-dependently increased

- potency against PARP2 [8]: double-digit nanomolar
- potency against PARP7 [9]: double-digit nanomolar
- potency against PARP1 [10]: double-digit nanomolar
Structure (SMILES): N#Cc1ccc(N2CCN(C(=O)c3cc(Cc4n[nH]c(=O)c5ccccc45)ccc3F)CC2)nc1 [Phthal01]
- fold more potent against PARP7 compared to all other PARP family members ([6]; other than PARP1 and PARP2): at least 12 fold

Structure (SMILES): Cc1ccc2c(=O)c3cccc(CC(=O)O)c3oc2c1C [DMXAA, 5,6-Dimethylxanthenone-4-acetic Acid]
- STING levels [11]: substantially decreased
- pIRF3 [11]: robustly induced
- pTBK1 [11]: robustly induced

Structure (SMILES): Clc1cc2c(cc1Cl)Oc1cc(Cl)c(Cl)cc1O2 [TCDD, 2,3,7,8-tetrachlorodibenzo-p-dioxin]
- CYP1A1 mRNA levels, TCDD alone [12]: robust induction of CYP1A1
